Test results from the RNAGym collection of RNA variant scans (doi:10.1126/science.aae0568).
Fewer inactive variants are shown than the library holds.

B1: tRNA (parent)
chain: GUUCCGUUGGCGUAAUGGUAACGCGUCUCCCUCCUAAGGAGAAGACUGCGGGUUCGAGUCCCGUACGGAACG

Variants of: B1
Assay: yeast fitness relative to wild type (ratio to wild type); higher = fitter; tRNA-Arg(CCU), competitive growth, 37 C, YPD
Procedure, shortened: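 Gene amplicons from the start population and from each of six end populations were read by 100-nucleotide paired-end sequencing. Those end populations came from pooled Saccharomyces cerevisiae strains carrying tRNA-Arg(CCU) gene variants at the native locus, competed in YPD at 37°C for 24 hours. Fitness relative to wild type was worked out from changes in genotype frequencies. Genotypes needed ≥ 100 starting reads, and estimates < 0.5 were set to 0.5.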
In the case of U2G G9C G12A A42C C46A A65U, the yeast fitness is reported as 0.577.
With U2G C49G G50C A70C the yeast fitness was ≤ 0.5.
In the case of U2G G48A G58C, the yeast fitness is reported as 0.895.
With U2G G6C C11U C27U G63C the yeast fitness was ≤ 0.5.
With U2G G25C G52A the yeast fitness was ≤ 0.5.
For U2G U19C G48C G52C C62G, the yeast fitness was ≤ 0.5.
With U2G U7G A43C A45U C60A the yeast fitness was ≤ 0.5.
U2G C34G C46U G48C U54G gave a yeast fitness of 0.709.
In the case of U2G C46A G58C C62U, the yeast fitness is reported as ≤ 0.5.
For U2G C31A, the yeast fitness was 0.788.
U2G C31G gave a yeast fitness of 1.02.
U2G C31U gave a yeast fitness of 1.03.
For U2G G12A C31G C33G A40U G52A C60G C62U, the yeast fitness was ≤ 0.5.
In the case of U2G G6A C22U C27U A36U C60G, the yeast fitness is reported as ≤ 0.5.
In the case of U2G U26C C49U C55A, the yeast fitness is reported as ≤ 0.5.
For U2G G10C A69C, the yeast fitness was ≤ 0.5.
For U2G U8A G23A U26G A43G U54C C55A, the yeast fitness was ≤ 0.5.
Variant U2G C46G C49U has a yeast fitness of 0.669.
For U2G U16C C27U U35C, the yeast fitness was ≤ 0.5.
In the case of U2G C31U G48C, the yeast fitness is reported as 0.6.
In the case of U2G G9C A20G A42C A43G C46G C49U A69C, the yeast fitness is reported as ≤ 0.5.
Variant U2G G51A has a yeast fitness of 0.805.
U2G C49G G50C showed a yeast fitness of 0.536.
With U2G U7G U16C C34U the yeast fitness was ≤ 0.5.
With U2G U13G A57G the yeast fitness was 0.538.
In the case of U2G G41C A65C, the yeast fitness is reported as 0.534.
U2G G25U A65U gave a yeast fitness of 0.532.
In the case of U2G G18A A40C G68C, the yeast fitness is reported as ≤ 0.5.
In the case of U2G U7C U28A, the yeast fitness is reported as ≤ 0.5.
For U2G U13G U16C, the yeast fitness was ≤ 0.5.
With U2G G12A U13A G25C U28A C33A G67U the yeast fitness was ≤ 0.5.
With U2G G9C the yeast fitness was 0.755.
With U2G C31G C33G A40U G52A C60G C62U the yeast fitness was 0.515.
With U2G G25A A65C the yeast fitness was 0.637.
U2G G48A gave a yeast fitness of 0.94.
With U2G G48C the yeast fitness was 0.849.
In the case of U2G U16G A21U C33A C66G, the yeast fitness is reported as ≤ 0.5.
U2G G68U gave a yeast fitness of 0.835.
With U2G G44C C60U A69G the yeast fitness was ≤ 0.5.
For U2G G10C G67C, the yeast fitness was ≤ 0.5.
In the case of U2G G18A C49U G52A G68C, the yeast fitness is reported as ≤ 0.5.
With U2G C31U U53A the yeast fitness was ≤ 0.5.
For U2G G51A C60U, the yeast fitness was ≤ 0.5.
For U2G C30U A40C G63C U64C, the yeast fitness was ≤ 0.5.
With U2G G17A C33G G39C C55U the yeast fitness was ≤ 0.5.
For U2G G10C G63A, the yeast fitness was ≤ 0.5.
For U2G C33G G39C A65C, the yeast fitness was ≤ 0.5.
For U2G C34G G67U, the yeast fitness was ≤ 0.5.
With U2G G25C G52A A57C A70C the yeast fitness was ≤ 0.5.
With U2G U19A C46U the yeast fitness was ≤ 0.5.
For U2G G9A G41A, the yeast fitness was ≤ 0.5.
In the case of U2G G63C, the yeast fitness is reported as 0.694.
In the case of U2G C49U G52A G68C, the yeast fitness is reported as ≤ 0.5.
With U2G C55U C61G A65G G68A the yeast fitness was ≤ 0.5.
With U2G C49U G51C C55A the yeast fitness was ≤ 0.5.
Variant U2G U19A U53C G67A has a yeast fitness of 0.563.
With U2G G9C A15U U19C the yeast fitness was ≤ 0.5.
U2G U19A C66U gave a yeast fitness of 0.606.
Variant U2G G48A C60G has a yeast fitness of 0.541.
For U2G G9A U59A, the yeast fitness was ≤ 0.5.
For U2G C46G A65U, the yeast fitness was 0.623.
In the case of U2G G6C U54A, the yeast fitness is reported as ≤ 0.5.
Variant U2G G6A A57G has a yeast fitness of 0.527.
With U2G U3A C5U U7C U8A A20C U35C A37U A57C the yeast fitness was 0.565.
U2G G48C G52C C62G gave a yeast fitness of 0.541.
U2G C62G A70U gave a yeast fitness of 0.822.
With U2G G6A U53G U54G C55A the yeast fitness was ≤ 0.5.
For U2G G10C A43C, the yeast fitness was ≤ 0.5.
In the case of U2G U3G C11U G52C C55G A70G, the yeast fitness is reported as ≤ 0.5.
For U2G U13A U16A C29G, the yeast fitness was ≤ 0.5.
For U2G U26A A43G G44C U53C, the yeast fitness was ≤ 0.5.
For U2G U13A C22U U54A C61G A69C, the yeast fitness was ≤ 0.5.
U2G U19A A69U gave a yeast fitness of 0.551.
U2G G6A A70G gave a yeast fitness of 0.776.
U2G C46A showed a yeast fitness of 0.808.
For U2G C33A G39C A69U, the yeast fitness was ≤ 0.5.
In the case of U2G G44A, the yeast fitness is reported as 0.849.
For U2G U13C A21G U35A, the yeast fitness was ≤ 0.5.
For U2G G9C G12A A20G A42C C46G C49U A69C, the yeast fitness was ≤ 0.5.
For U2G G9C G12A A42C C46A U64C, the yeast fitness was ≤ 0.5.
For U2G U7C A37C U59C, the yeast fitness was ≤ 0.5.
With U2G U8C U26C G56A the yeast fitness was ≤ 0.5.
In the case of U2G C33U A42C, the yeast fitness is reported as 0.681.
For U2G C31U G48C C62A, the yeast fitness was ≤ 0.5.
With U2G G23C G58A the yeast fitness was ≤ 0.5.
In the case of U2G G6A G23A C29G G50U C55A, the yeast fitness is reported as ≤ 0.5.
In the case of U2G C31U U47G, the yeast fitness is reported as ≤ 0.5.
In the case of U2G G9C A14C A36U C46A C62G, the yeast fitness is reported as ≤ 0.5.
Variant U2G C33U A36U A43C A69C has a yeast fitness of 0.767.
For U2G C31G A57U, the yeast fitness was ≤ 0.5.
With U2G C55A C60G C62G the yeast fitness was ≤ 0.5.
With U2G G18C C29G C30A C34G G48C the yeast fitness was 0.604.
With U2G U13A G58A the yeast fitness was 0.585.
With U2G G9A C22A C24A A43C the yeast fitness was ≤ 0.5.
In the case of U2G U13A U28A G39A G48A C61G C66G, the yeast fitness is reported as ≤ 0.5.
For U2G G10C A65C, the yeast fitness was ≤ 0.5.
With U2G U26A U54A the yeast fitness was ≤ 0.5.
U2G G6A G44A G67C showed a yeast fitness of 0.531.
Work on U2G C31A A69C yielded a yeast fitness of 0.557.
U2G C31U A70U showed a yeast fitness of 0.772.
With U2G G44A G51C A65U the yeast fitness was ≤ 0.5.
For U2G G9C C60A, the yeast fitness was ≤ 0.5.
Variant U2G G38A A69C has a yeast fitness of 0.531.
With U2G C34G G39C G41C G67C A70C the yeast fitness was ≤ 0.5.
Work on U2G C30G G39C yielded a yeast fitness of 0.551.
In the case of U2G G6A C49G, the yeast fitness is reported as ≤ 0.5.
U2G G58A C60A C66G showed a yeast fitness of 0.562.
U2G C34G A43C gave a yeast fitness of 0.552.
For U2G G6A C27U A36U C61U C62G, the yeast fitness was ≤ 0.5.
U2G C30U gave a yeast fitness of 0.843.
With U2G U7G C60U C61A G67C the yeast fitness was ≤ 0.5.
Variant U2G U26A has a yeast fitness of 0.828.
With U2G C34U A36C C61A the yeast fitness was ≤ 0.5.
For U2G U26A G52A, the yeast fitness was ≤ 0.5.
Variant U2G G12A G41C has a yeast fitness of 0.596.
U2G C61U showed a yeast fitness of 0.88.
With U2G G39A G68U the yeast fitness was ≤ 0.5.
In the case of U2G G10A G50A, the yeast fitness is reported as ≤ 0.5.
In the case of U2G G6A C55U, the yeast fitness is reported as ≤ 0.5.
With U2G U8C the yeast fitness was 0.891.
For U2G C34U A40G C46A, the yeast fitness was ≤ 0.5.
In the case of U2G G9C A36U A45C, the yeast fitness is reported as ≤ 0.5.
In the case of U2G C31G U35A A45U, the yeast fitness is reported as ≤ 0.5.
For U2G G9C A15G G48C G51A, the yeast fitness was ≤ 0.5.
In the case of U2G C49A A57C, the yeast fitness is reported as ≤ 0.5.
With U2G C31G A42G A57U the yeast fitness was ≤ 0.5.
With U2G C33G G39C C55U the yeast fitness was 0.523.
U2G G67U showed a yeast fitness of 0.821.
U2G G67C gave a yeast fitness of 0.759.
U2G G67A showed a yeast fitness of 0.901.
Work on U2G C33U A36U A43C yielded a yeast fitness of 0.688.
In the case of U2G C55U, the yeast fitness is reported as 0.667.
In the case of U2G C33U G58C, the yeast fitness is reported as 0.566.
With U2G C60G A69U the yeast fitness was ≤ 0.5.
Variant U2G G17C C33U U47A has a yeast fitness of 0.535.
Work on U2G G41C yielded a yeast fitness of 0.818.
For U2G G44A G51C, the yeast fitness was ≤ 0.5.
Work on U2G C30A U35G yielded a yeast fitness of 0.66.
For U2G G12A G41C A57U, the yeast fitness was ≤ 0.5.
With U2G G9C G12A A42C C46A the yeast fitness was 0.577.
For U2G G18A A21G G25A G51C, the yeast fitness was ≤ 0.5.
With U2G C34G C49G C61U A69G the yeast fitness was ≤ 0.5.
With U2G G9C A20G A42C C46G C49U G68A A70U the yeast fitness was ≤ 0.5.
Variant U2G C31U A37C has a yeast fitness of 0.56.
In the case of U2G C34U A57C, the yeast fitness is reported as ≤ 0.5.
In the case of U2G C34U A57G, the yeast fitness is reported as ≤ 0.5.
For U2G U3G C29G C30G C46G, the yeast fitness was ≤ 0.5.
For U2G G6A C27U A36U G68C, the yeast fitness was ≤ 0.5.
With U2G U13C A21G U35A C55U A65G the yeast fitness was ≤ 0.5.
In the case of U2G G50C, the yeast fitness is reported as 0.6.
With U2G G50A the yeast fitness was 0.888.
With U2G G48A G58C C61A the yeast fitness was ≤ 0.5.
With U2G G39A G51A the yeast fitness was ≤ 0.5.
With U2G G12C A20U C33U A37U A57U the yeast fitness was ≤ 0.5.
With U2G G6A G56C the yeast fitness was ≤ 0.5.
Variant U2G U7C has a yeast fitness of 0.772.
With U2G G6A A15U C62G the yeast fitness was ≤ 0.5.
U2G C33A showed a yeast fitness of 0.632.
U2G G12U gave a yeast fitness of 1.15.
For U2G G9A U16G C62U U64C, the yeast fitness was ≤ 0.5.
With U2G C33U G52A the yeast fitness was ≤ 0.5.
U2G C60G showed a yeast fitness of 0.592.
For U2G U13C A21G G39C C55U, the yeast fitness was ≤ 0.5.
With U2G C31U G50A C61G C66U A69U the yeast fitness was ≤ 0.5.
Work on U2G G58A yielded a yeast fitness of 1.16.
For U2G G58C, the yeast fitness was 0.755.
With U2G G38A G52C C61A the yeast fitness was 0.555.
